Results as given in ChEMBL document CHEMBL1123106, “Synthesis and biological activity of modified peptide inhibitors of angiotensin-converting enzyme” (J Med Chem, 1985).
Values belong to the molecule of their own block, whether it stands above or below them.

How the values were obtained:
Rattus norvegicus [1] = experiment: % Decrease in mean arterial pressure in conscious renal hypertensive rats at a dose of 3 mg/Kg, administered perorally at MAP 190 mmHg; format: functional, Artery
Method in brief: (§1)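 Conscious two-kidney, one-clip Goldblatt renal hypertensive rats (N = 3) were dosed orally at 3 or 30 mg/kg. Predose mean arterial pressure was about 190 mmHg. The read-out is % decrease in mean arterial pressure. N marks no significant lowering of arterial pressure at that dose.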

[2] = system: Angiotensin-converting enzyme (Cavia porcellus); experiment: In vitro inhibitory activity against Angiotensin I converting enzyme from unpurified guinea pig serum; No significant activity
Rattus norvegicus [3] = experiment: % decrease in mean arterial pressure in conscious renal hypertensive rats at a dose of 3 mg/Kg, administered perorally at MAP 190 mm Hg; format: functional, Artery; method in brief: as §1
Rattus norvegicus [4] = experiment: % decrease in mean arterial pressure in conscious renal hypertensive rats at a dose of 3 mg/Kg, administered perorally at MAP 190 mm Hg; N means no significant lowering of arterial pressure; format: functional, organism-based; conditions: Artery; method in brief: as §1
Rattus norvegicus [5] = experiment: % decrease in mean arterial pressure in conscious renal hypertensive rats at a dose of 30 mg/Kg, administered perorally at MAP 190 mmHg; format: functional, Artery; method in brief: as §1
Rattus norvegicus [6] = experiment: % Decrease in mean arterial pressure in conscious renal hypertensive rats at a dose of 30 mg/Kg, administered perorally at MAP 190 mmHg; format: functional, Artery; method in brief: as §1
Rattus norvegicus [7] = experiment: % decrease in mean arterial pressure in conscious renal hypertensive rats at a dose of 3 mg/Kg, administered perorally at MAP 190 mmHg; format: functional, Artery; method in brief: as §1
Rattus norvegicus [8] = experiment: % Decrease in mean arterial pressure in conscious renal hypertensive rats at a dose of 3 mg/Kg, administered perorally at MAP 190 mm Hg; N means no significant lowering of arterial pressure; format: functional, organism-based; conditions: Artery; method in brief: as §1

SMILES: CCOC(=O)[C@H](CCc1ccccc1)N[C@@H](C)C(=O)N1Cc2ccccc2C[C@H]1C(=O)O
Decrease in mean arterial pressure (Rattus norvegicus [1]): 54%

IC50 [2]: No significant activity
SMILES: CC(SC(CCc1ccccc1)C(=O)O)C(=O)NC1(C(=O)O)CCC(c2ccccc2)CC1 (stereo not drawn)

SMILES: CCOC(=O)[C@H](CCc1ccccc1)N[C@@H](C)C(=O)N1CCC[C@H]1C(=O)O
Decrease in mean arterial pressure (Rattus norvegicus [3]): 55%

IC50 [2]: No significant activity
SMILES: CC(SC(CCc1ccccc1)C(=O)O)C(=O)NC1(C(=O)O)CCCC1 (stereo not drawn)

SMILES: C[C@H](CS)C(=O)N1CCC[C@H]1C(=O)O [CAPTOPRIL]
Decrease in mean arterial pressure (Rattus norvegicus [3]): 49%

SMILES: CCOC(=O)C(CCc1ccccc1)OC(C)C(=O)N1C(C(=O)O)CC2CCCCC21 (stereo not drawn)
Decrease in mean arterial pressure (Rattus norvegicus [4]): No significant activity | Decrease in mean arterial pressure (Rattus norvegicus [5]): 12%

IC50 [2]: No significant activity
SMILES: CCOC(=O)C(CCc1ccccc1)S(=O)(=O)C(C)C(=O)N1CCC[C@H]1C(=O)O (stereo partly drawn)

SMILES: CCOC(=O)C(CCc1ccccc1)OC(C)C(=O)N1CCCC1C(=O)O (stereo not drawn)
Decrease in mean arterial pressure (Rattus norvegicus [6]): 3% | Decrease in mean arterial pressure (Rattus norvegicus [4]): No significant activity

SMILES: CCOC(=O)C(CCc1ccccc1)OC(C)C(=O)N1Cc2ccccc2CC1C(=O)O (stereo not drawn)
Decrease in mean arterial pressure (Rattus norvegicus [7]): 8% | Decrease in mean arterial pressure (Rattus norvegicus [5]): 18%

IC50 [2]: No significant activity
SMILES: CC(C(=O)N1CCC[C@H]1C(=O)O)S(=O)(=O)C(CCc1ccccc1)C(=O)O (stereo partly drawn)

SMILES: CC(OC(CCc1ccccc1)C(=O)O)C(=O)N1CCCC1C(=O)O (stereo not drawn)
Decrease in mean arterial pressure (Rattus norvegicus [4]): No significant activity | Decrease in mean arterial pressure (Rattus norvegicus [5]): 9%

SMILES: CCOC(=O)[C@H](CCc1ccccc1)N[C@@H](C)C(=O)N1C2CCCCC2C[C@H]1C(=O)O (stereo partly drawn)
Decrease in mean arterial pressure (Rattus norvegicus [3]): 46%

SMILES: CCOC(=O)C(CCc1ccccc1)[S+]([O-])C(C)C(=O)N1C2CCCCC2C[C@H]1C(=O)O (stereo partly drawn)
Decrease in mean arterial pressure (Rattus norvegicus [8]): No significant activity | Decrease in mean arterial pressure (Rattus norvegicus [6]): 10%
